Measured values as given in ChEMBL document CHEMBL5058577, “EUbOPEN Chemogenomics Library 2 (Multiplex)” (2022).

Test system: U2OS
Experiment: Multiplex assay against U2OS
Format: toxicity, cell-based
Conditions: human
Procedure, shortened: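 Compound was added to live cells that had been stained at seeding with Hoechst33342, BioTracker Green Microtubule Cytoskeleton Dye, MitoTracker Red and Annexin V Alexa Fluor 680, and imaging followed on a CQ1 microscope at 37°C and 5% CO2. CellPathfinder machine-learning gating divided cells into Hoechst high-intensity objects or normal cells, normal cells into healthy, pyknosed or fragmented nuclei, and pyknosed cells into mitotic or apoptotic. Tubulin, mitochondrial-mass and membrane-permeability phenotypes are per cents of healthy-nucleus cells.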

[1] = 12 h, 1 µM, compound concentration 1 uM, replicate 1
[2] = 12 h, 1 µM, compound concentration 1 uM, replicate 2
[3] = 12 h, 10 µM, compound concentration 10 uM, replicate 1
[4] = 12 h, 10 µM, compound concentration 10 uM, replicate 2
[5] = 24 h, 1 µM, compound concentration 1 uM, replicate 1
[6] = 24 h, 1 µM, compound concentration 1 uM, replicate 2
[7] = 24 h, 10 µM, compound concentration 10 uM, replicate 1
[8] = 24 h, 10 µM, compound concentration 10 uM, replicate 2
[9] = 48 h, 1 µM, compound concentration 1 uM, replicate 1
[10] = 48 h, 1 µM, compound concentration 1 uM, replicate 2
[11] = 48 h, 10 µM, compound concentration 10 uM, replicate 1
[12] = 48 h, 10 µM, compound concentration 10 uM, replicate 2

In the case of `O=C(O)c1cc2ccccc2c(Cc2c(O)c(C(=O)O)cc3ccccc23)c1O` [PAMOIC ACID], the “Population Apoptotic (%)” value [1] is reported as 85%, the “Population Fragmented Nuclei (%)” value [1] is reported as 23% and the “Population Healthy Nuclei (%)” value [1] is reported as 68%. The “Population Hoechst High Intensity Objects (%)” value [1] was 1%, the “Population Membrane Permeable-Phenotype (%)” value [1] was 2% and the “Population Mitochondria Different-Phenotype (%)” value [1] was 0%. The “Population Mitotic Cells (%)” value [1] was 15%, the “Population Normal (%)” value [1] was 98% and the “Population Pyknosed Nuclei (%)” value [1] was 8%. The “Population Tubulin-Different-Phenotype (%)” value [1] was 0%, the “Total Cell Count” value [1] was 246 and the “Population Apoptotic (%)” value [2] was 50%. For the same compound, the “Population Fragmented Nuclei (%)” value [2] was 15%, the “Population Healthy Nuclei (%)” value [2] was 73% and the “Population Hoechst High Intensity Objects (%)” value [2] was 0%. The “Population Membrane Permeable-Phenotype (%)” value [2] was 12%, the “Population Mitochondria Different-Phenotype (%)” value [2] was 6% and the “Population Mitotic Cells (%)” value [2] was 50%. The “Population Normal (%)” value [2] was 100%, the “Population Pyknosed Nuclei (%)” value [2] was 11% and the “Population Tubulin-Different-Phenotype (%)” value [2] was 13%. The “Total Cell Count” value [2] was 109, the “Population Apoptotic (%)” value [3] was 75% and the “Population Fragmented Nuclei (%)” value [3] was 19%. The “Population Healthy Nuclei (%)” value [3] was 75%, the “Population Hoechst High Intensity Objects (%)” value [3] was 2% and the “Population Membrane Permeable-Phenotype (%)” value [3] was 6%. For the same compound, the “Population Mitochondria Different-Phenotype (%)” value [3] was 1%, the “Population Mitotic Cells (%)” value [3] was 25% and the “Population Normal (%)” value [3] was 97%. For the same compound, the “Population Pyknosed Nuclei (%)” value [3] was 4%, the “Population Tubulin-Different-Phenotype (%)” value [3] was 4% and the “Total Cell Count” value [3] was 259. The “Population Apoptotic (%)” value [4] was 87%, the “Population Hoechst High Intensity Objects (%)” value [4] was 0% and the “Population Membrane Permeable-Phenotype (%)” value [4] was 5%. The “Population Mitochondria Different-Phenotype (%)” value [4] was 3%, the “Population Mitotic Cells (%)” value [4] was 12% and the “Population Normal (%)” value [4] was 100%. For the same compound, the “Population Pyknosed Nuclei (%)” value [4] was 5%, the “Population Tubulin-Different-Phenotype (%)” value [4] was 2% and the “Total Cell Count” value [4] was 140. The “Population Apoptotic (%)” value [5] was 92%, the “Population Fragmented Nuclei (%)” value [5] was 18% and the “Population Healthy Nuclei (%)” value [5] was 72%. For the same compound, the “Population Hoechst High Intensity Objects (%)” value [5] was 1%, the “Population Membrane Permeable-Phenotype (%)” value [5] was 2% and the “Population Mitochondria Different-Phenotype (%)” value [5] was 0%. The “Population Mitotic Cells (%)” value [5] was 8%, the “Population Normal (%)” value [5] was 98% and the “Population Pyknosed Nuclei (%)” value [5] was 8%. For the same compound, the “Population Tubulin-Different-Phenotype (%)” value [5] was 1%, the “Total Cell Count” value [5] was 288 and the “Population Apoptotic (%)” value [6] was 76%. For the same compound, the “Population Fragmented Nuclei (%)” value [6] was 20%, the “Population Healthy Nuclei (%)” value [6] was 70% and the “Population Hoechst High Intensity Objects (%)” value [6] was 0%. For the same compound, the “Population Membrane Permeable-Phenotype (%)” value [6] was 11%, the “Population Mitochondria Different-Phenotype (%)” value [6] was 2% and the “Population Mitotic Cells (%)” value [6] was 23%. The “Population Normal (%)” value [6] was 99%, the “Population Pyknosed Nuclei (%)” value [6] was 9% and the “Population Tubulin-Different-Phenotype (%)” value [6] was 7%. The “Total Cell Count” value [6] was 139, the “Population Apoptotic (%)” value [7] was 82% and the “Population Fragmented Nuclei (%)” value [7] was 17%. The “Population Healthy Nuclei (%)” value [7] was 76%, the “Population Hoechst High Intensity Objects (%)” value [7] was 3% and the “Population Membrane Permeable-Phenotype (%)” value [7] was 5%. The “Population Mitochondria Different-Phenotype (%)” value [7] was 2%, the “Population Mitotic Cells (%)” value [7] was 17% and the “Population Normal (%)” value [7] was 96%. The “Population Pyknosed Nuclei (%)” value [7] was 5%, the “Population Tubulin-Different-Phenotype (%)” value [7] was 3% and the “Total Cell Count” value [7] was 314. For the same compound, the “Population Apoptotic (%)” value [8] was 90%, the “Population Fragmented Nuclei (%)” value [8] was 13% and the “Population Healthy Nuclei (%)” value [8] was 79%. For the same compound, the “Population Hoechst High Intensity Objects (%)” value [8] was 1%, the “Population Membrane Permeable-Phenotype (%)” value [8] was 7% and the “Population Mitochondria Different-Phenotype (%)” value [8] was 3%. The “Population Mitotic Cells (%)” value [8] was 9%, the “Population Normal (%)” value [8] was 98% and the “Population Pyknosed Nuclei (%)” value [8] was 6%. The “Population Tubulin-Different-Phenotype (%)” value [8] was 7%, the “Total Cell Count” value [8] was 163 and the “Population Apoptotic (%)” value [9] was 83%. The “Population Fragmented Nuclei (%)” value [9] was 16%, the “Population Healthy Nuclei (%)” value [9] was 74% and the “Population Hoechst High Intensity Objects (%)” value [9] was 1%. The “Population Membrane Permeable-Phenotype (%)” value [9] was 2%, the “Population Mitochondria Different-Phenotype (%)” value [9] was 1% and the “Population Mitotic Cells (%)” value [9] was 16%. For the same compound, the “Population Normal (%)” value [9] was 98%, the “Population Pyknosed Nuclei (%)” value [9] was 9% and the “Population Tubulin-Different-Phenotype (%)” value [9] was 2%. The “Total Cell Count” value [9] was 469, the “Population Apoptotic (%)” value [10] was 90% and the “Population Fragmented Nuclei (%)” value [10] was 11%. For the same compound, the “Population Healthy Nuclei (%)” value [10] was 76%, the “Population Hoechst High Intensity Objects (%)” value [10] was 2% and the “Population Membrane Permeable-Phenotype (%)” value [10] was 9%. The “Population Mitochondria Different-Phenotype (%)” value [10] was 3%, the “Population Mitotic Cells (%)” value [10] was 10% and the “Population Normal (%)” value [10] was 97%. For the same compound, the “Population Pyknosed Nuclei (%)” value [10] was 11%, the “Population Tubulin-Different-Phenotype (%)” value [10] was 5% and the “Total Cell Count” value [10] was 177. The “Population Apoptotic (%)” value [11] was 96%, the “Population Fragmented Nuclei (%)” value [11] was 15% and the “Population Healthy Nuclei (%)” value [11] was 77%. The “Population Hoechst High Intensity Objects (%)” value [11] was 3%, the “Population Membrane Permeable-Phenotype (%)” value [11] was 5% and the “Population Mitochondria Different-Phenotype (%)” value [11] was 1%. For the same compound, the “Population Mitotic Cells (%)” value [11] was 3%, the “Population Normal (%)” value [11] was 96% and the “Population Pyknosed Nuclei (%)” value [11] was 6%. For the same compound, the “Population Tubulin-Different-Phenotype (%)” value [11] was 4%, the “Total Cell Count” value [11] was 455 and the “Population Apoptotic (%)” value [12] was 89%. For the same compound, the “Population Fragmented Nuclei (%)” value [12] was 20%, the “Population Healthy Nuclei (%)” value [12] was 66% and the “Population Hoechst High Intensity Objects (%)” value [12] was 0%. For the same compound, the “Population Membrane Permeable-Phenotype (%)” value [12] was 6%, the “Population Mitochondria Different-Phenotype (%)” value [12] was 2% and the “Population Mitotic Cells (%)” value [12] was 10%. For the same compound, the “Population Normal (%)” value [12] was 99%, the “Population Pyknosed Nuclei (%)” value [12] was 13% and the “Population Tubulin-Different-Phenotype (%)” value [12] was 2%. For the same compound, the “Total Cell Count” value [12] was 218.
